Data published in ChEMBL document CHEMBL4680238, “Novel octapeptide-DTX prodrugs targeting MMP-7 as effective agents for the treatment of colorectal cancer with lower systemic toxicity” (Eur J Med Chem, 2020).
Residues, ends and D or L forms follow the SMILES beside them. *: point of attachment. X1 = CC(=O)O[C@@]12CO[C@@H]1C[C@H](O)[C@@]1(C)C(=O)[C@H](O)C3=C(C)[C@@H](OC(=O)[C@H](OC(=O)OCc4ccc(N*)cc4)[C@@H](NC(=O)OC(C)(C)C)c4ccccc4)C[C@@](O)([C@@H](OC(=O)c4ccccc4)[C@H]21)C3(C)C

What was measured:
[1] = MRT (0 to infinity) in Sprague-Dawley rat at 5 mg/kg, iv measured up to 72 hrs by LC-MS/MS analysis; type: ADME, organism-based; settings: in vivo
Method in brief: (§1)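 Male SD rats (180-200 g), fasted 12 h with free water, n = 3 per group. Single tail-vein dose of 5 mg/kg in 0.5% DMSO/5% castor oil/5% ethanol/89.5% saline. Retro-orbital blood drawn 0.083-72 h with heparin. Plasma protein-precipitated with methanol containing paclitaxel internal standard, then analysed by LC-MS/MS. Parameters from non-compartmental analysis, mean ± SD. For the DTX group, parameters were calculated after converting dose to the molar equivalent of the prodrug.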

[2] = Drug uptake in BALB/c nude mouse xenografted with human HCT-116 cells assessed as drug level in tumour at 5 mg/kg, iv measured up to 24 hrs by LC-MS/MS analysis; type: ADME, organism-based, Neoplasm; settings: in vivo
Method in brief: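 Male BALB/c nude mice bearing s.c. HCT116 tumours (200-300 mm3), 20 per group. Single tail-vein dose of 5 mg/kg. Five mice per group killed at 0.5, 4, 8 and 24 h and heart-perfused with PBS. Tissues homogenized in saline (4 µL/mg) and precipitated with methanol containing paclitaxel internal standard. Prodrug, released DTX and free DTX measured by LC-MS/MS.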

[3] = Toxicity in BALB/c nude mouse xenografted with human HCT-116 cells assessed as reduction in body weight at 11.7 mg/kg, ip administered once for every 7 days for 14 days relative to control; type: organism-based; set-up: scale not given: the % may be the effect or the level left; settings: in vivo, 336 h, time 14 day
Method in brief: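 HCT116 s.c. xenografts in male BALB/c nude mice, n = 6 per group. Dosing was ip once every 7 days for 2 weeks in DMSO/castor oil/ethanol/saline; vehicle controls got solvent. Body weight recorded every other day or every three days. Weight loss taken at day 14. Mean ± SD.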

[4] = AUC (0 to infinity) in Sprague-Dawley rat assessed as docetaxel level at 5 mg/kg, iv measured up to 72 hrs by LC-MS/MS analysis; type: ADME, organism-based; set-up: route intravenous, dose 5 mg/kg, time <=72; settings: in vivo; method in brief: as §1
[5] = AUC (0 to t) in Sprague-Dawley rat assessed as docetaxel level at 5 mg/kg, iv measured up to 72 hrs by LC-MS/MS analysis; type: ADME, organism-based; set-up: route intravenous, dose 5 mg/kg, time <=72; settings: in vivo; method in brief: as §1
SW-620 = experiment: Cytotoxicity against human SW-620 cells assessed as reduction in cell viability after 72 hrs by MTT assay; type: functional, cell-based; settings: SW-620, 72 h
Method in brief: (§2)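 Cells seeded at 5000/well and precultured 1 day. HCT116 grown in McCoy's 5A + 10% FBS; SW620 and HEK293 in DMEM + 10% FBS; CCD18Co in DMEM + 15% FBS. Compounds from 0.1 M DMSO stocks were tested at 10^-10 to 10^-4 mol/L in sixplicate: HCT116 and HEK293 for 48 h, SW620 and CCD18Co for 72 h, at 37 °C, 5% CO2. MTT (5 mg/mL) added for 4 h, then A570 read; IC50 estimated.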

[6] = Apparent volume of distribution in Sprague-Dawley rat assessed as docetaxel level at 5 mg/kg, iv measured up to 72 hrs by LC-MS/MS analysis; type: ADME, organism-based; settings: in vivo; method in brief: as §1
[7] = Toxicity in BALB/c nude mouse xenografted with human HCT-116 cells assessed as inflammatory cell invasion in heart at 11.73 mg/kg, ip administered once for every 7 days for 14 days by H and E staining based assay; type: organism-based; settings: in vivo, 336 h, time 14 day
Method in brief: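 At the end of the 14-day ip xenograft study (HCT116, BALB/c nude), heart and liver were collected from vehicle and molar-equivalent dose groups. Tissues fixed in 10% formalin in PBS and stained with H&E. Liver examined at 400×, heart at 100×.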

[8] = Apparent volume of distribution in Sprague-Dawley rat at 5 mg/kg, iv measured up to 72 hrs by LC-MS/MS analysis; type: ADME, organism-based; settings: in vivo, read-out: Vz; method in brief: as §1
[9] = Toxicity in ip dosed Kunming mouse measured for 14 days; type: organism-based; settings: in vivo, time 14 day
Method in brief: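 Healthy Kunming mice of both sexes, 20 ± 2 g, randomised into 5 groups of 10 matched for weight and size. Compound given once intraperitoneally at 400, 300, 250 or 150 mg/kg in formulation solvent (0.5% DMSO, 5% castor oil, 5% ethanol, 89.5% saline), 0.1 mL per 10 g; vehicle controls received solvent. Deaths recorded daily for 14 days; LD50 by Bliss method.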

[10] = MRT (0 to infinity) in Sprague-Dawley rat assessed as docetaxel level at 5 mg/kg, iv measured up to 72 hrs by LC-MS/MS analysis; type: ADME, organism-based; settings: in vivo; method in brief: as §1
[11] = Toxicity in BALB/c nude mouse xenografted with human HCT-116 cells assessed as reduction in body weight at 5.85 mg/kg, ip administered once for every 7 days for 14 days relative to control; type: organism-based; set-up: scale not given: the % may be the effect or the level left; settings: in vivo, 336 h, time 14 day
Method in brief: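 HCT116 cells (2 × 10^6 in 0.2 mL PBS) inoculated subcutaneously into male BALB/c nude mice; at mean tumor volume 100-200 mm3, randomized, six mice per group. Dosed intraperitoneally once every 7 days in DMSO (0.5%)/castor oil (5%)/ethanol (5%)/saline (89.5%), 0.1 mL per 10 g; vehicle controls received solvent. Body weight monitored every other day or three days; mice weighed on day 14.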

HCT-116 = experiment: Antitumour activity against human HCT-116 cells xenografted in BALB/c nude mouse assessed as tumour growth inhibition at 11.7 mg/kg, ip administered once for every 7 days for 14 days relative to control; type: functional; settings: HCT-116, ip, 336 h, time 14 day, read-out: TGI
Method in brief: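 Male BALB/c nude mice received s.c. HCT116 cells (2 × 10^6 in 0.2 mL PBS). Once tumours reached 100-200 mm3, mice were randomized into groups of six. Dosing was ip, 0.1 mL/10 g, once every 7 days, in DMSO 0.5%/castor oil 5%/ethanol 5%/saline 89.5%; vehicle controls got solvent. Caliper volume V = L×W²×0.52 read every 2-3 days. Tumours excised and weighed on day 14.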

HEK293 = experiment: Cytotoxicity against HEK293 cells assessed as reduction in cell viability after 48 hrs by MTT assay; type: cell-based; settings: Homo sapiens, HEK293, 48 h; method in brief: as §2

CC[C@H](C)[C@H](NC(=O)CNC(=O)[C@H](CCC(N)=O)NC(=O)[C@@H]1CCCN1C(=O)CNC(C)=O)C(=O)N[C@@H](C)C(=O)N[C@@H](CCSC)C(=O)N[C@@H](CCC(N)=O)C(=O)N[C@@H](CC(C)C)C(=O)Nc1ccc(COC(=O)O[C@@H](C(=O)O[C@H]2C[C@@]3(O)[C@@H](OC(=O)c4ccccc4)[C@@H]4[C@]5(OC(C)=O)CO[C@@H]5C[C@H](O)[C@@]4(C)C(=O)[C@H](O)C(=C2C)C3(C)C)[C@@H](NC(=O)OC(C)(C)C)c2ccccc2)cc1 (Ac-GPQGIAMQL-X1)
MRT inf [1]: 11.6 h
Drug uptake [2]: Active
Activity [3]: 8.5%
AUC [4]: 299 ng·h/mL
AUCt [5]: 247 ng·h/mL
IC50 (SW-620): 0.03 µM
Vz [6]: 206.32 L/kg
Activity [7]: Non-Toxic
Vd [8]: 10.4 L/kg
LD50 at 336 h [9]: 245 mg/kg
MRT [10]: 9.04 h
Activity [11]: 4.9%
inhibition in vivo at 11.7 mg/kg (HCT-116): 46.3%
IC50 (HEK293): 137 µM
